Measured values: ChEMBL document CHEMBL5126632, “Balancing Affinity, Selectivity, and Cytotoxicity of Hydrazone-Based G-Quadruplex Ligands for Activation of Interferon β Genes in Cancer Cells” (J Med Chem, 2022)

Columns and labels:
Quadruplex DNA [1] = assay: Stabilization of c-myc G4 quadruplex d(TTAGGGTTAGGGTTAGGGTTAGGGTT) DNA (unknown origin) assessed as thermal stability by measuring difference in melting temperature t1/2 by circular dichroism spectroscopy (reference value: 72 +/- 0.5 degC); type: nucleic-acid assay
[2] = Stabilization of F-c-kit1-T (unknown origin) assessed as difference in melting temperature t1/2 in presence of d(CGC GAA TTC GCG TIT CGC GAA TTC GCG) DNA hairpin (unknown origin) measured at 1:15 G4 to hairpin DNA ratio by FRET assay
Procedure, shortened: (§1)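 FRET melting of 0.2 μM prefolded FAM/TAMRA dual-labelled c-kit1 G4 in 5 mM K phosphate pH 7.0 with 20 mM KCl. Ligand was added at 2 molar equiv, with unlabelled hairpin competitor at 3 or 10 μM final (15 or 50 equiv relative to G4). FAM emission was read at 520 nm (excitation 492 nm) while heating at 0.2 °C/min over 15–90 °C. ΔT1/2 is relative to no ligand; at least duplicate, averaged.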

Quadruplex DNA [3] = assay: Binding affinity to c-kit1 G4 quadruplex d(DNA AGGGAGGGCGCTGGGAGGAGGG) DNA (unknown origin) assessed as dissociation constant by Microscale thermophoresis analysis; type: nucleic-acid assay
Procedure, shortened: (§2)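 MST with Cy5.5-labelled G4 oligonucleotide held at 20 nM, folded in 5 mM potassium phosphate pH 7.0 with 20 mM KCl plus 0.1% Tween. Ligand in 1:2 serial dilution mixed 1:1 with DNA, 20% DMSO final. Kd taken from binding curves.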

Quadruplex DNA [4] = assay: Stabilization of c-kit1 G4 quadruplex d(DNA AGGGAGGGCGCTGGGAGGAGGG) DNA (unknown origin) assessed as thermal stability by measuring difference in melting temperature t1/2 by circular dichroism spectroscopy (reference value: 54 +/- 0.5 degC); type: nucleic-acid assay
Quadruplex DNA [5] = assay: Stabilization of c-kit2 G4 quadruplex d(CGGGCGGGCGCTAGGGAGGGT) DNA (unknown origin) assessed as thermal stability by measuring difference in melting temperature t1/2 by circular dichroism spectroscopy (reference value: 61.5 +/- 0.5 degC); type: nucleic-acid assay
Quadruplex DNA [6] = assay: Stabilization of F-c-kit1-T quadruplex DNA (unknown origin) by measuring difference in melting temperature t1/2 by FRET assay; type: nucleic-acid assay
Procedure, shortened: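 FRET melting of 0.2 μM prefolded FAM/TAMRA-labelled c-kit1 in 5 mM potassium phosphate pH 7.0 with 20 mM KCl, with ligand at 2 molar equiv. Unlabelled hairpin competitor added at 3 or 10 μM (15 or 50 equiv). FAM emission at 520 nm (excitation 492 nm) followed from 15 to 90 °C at 0.2 °C/min. ΔT1/2 versus no ligand. At least duplicate.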

[7] = Stabilization of F-c-kit1-T (unknown origin) assessed as difference in melting temperature t1/2 in presence of d(CGC GAA TTC GCG TIT CGC GAA TTC GCG) DNA hairpin (unknown origin) measured at 1:50 G4 to hairpin DNA ratio by FRET assay; procedure, shortened: as §1
Quadruplex DNA [8] = assay: Stabilization of human Tel26 G4 quadruplex DNA assessed as thermal stability by measuring difference in melting temperature t1/2 by circular dichroism spectroscopy; type: nucleic-acid assay
Quadruplex DNA [9] = assay: Binding affinity to c-kit2 G4 quadruplex d(CGGGCGGGCGCTAGGGAGGGT) DNA (unknown origin) assessed as dissociation constant by Microscale thermophoresis analysis; type: nucleic-acid assay; procedure, shortened: as §2
Quadruplex DNA [10] = assay: Binding affinity toc-myc G4 quadruplex d(TTAGGGTTAGGGTTAGGGTTAGGGTT) DNA (unknown origin) assessed as dissociation constant by Microscale thermophoresis analysis; type: nucleic-acid assay; procedure, shortened: as §2
Quadruplex DNA [11] = assay: Displacement of thiazole orange from c-kit1 G4 quadruplex d(DNA AGGGAGGGCGCTGGGAGGAGGG) DNA (unknown origin) assessed as relative affinity by fluorescent intercalator displacement assay; type: nucleic-acid assay
Procedure, shortened: (§3)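 G4 DNA at 0.25 μM with 0.5 μM thiazole orange in 5 mM potassium phosphate pH 7.0 containing 20 mM KCl (LiCl for c-myc), 20 °C. Ligand titrated from 0.5 to 20 molar equiv with 3 min equilibration per addition. Excitation 485 nm, emission 500–650 nm. %displacement = 100 − (F/F0×100); DC50 is the concentration displacing 50% TO. Duplicate titrations.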

Quadruplex DNA [12] = assay: Displacement of thiazole orange from c-kit2 G4 quadruplex d(CGGGCGGGCGCTAGGGAGGGT) DNA (unknown origin) assessed as relative affinity by fluorescent intercalator displacement assay; type: nucleic-acid assay; procedure, shortened: as §3
Quadruplex DNA [13] = assay: Displacement of thiazole orange from c-myc G4 quadruplex d(TTAGGGTTAGGGTTAGGGTTAGGGTT) DNA (unknown origin) assessed as relative affinity by fluorescent intercalator displacement assay; type: nucleic-acid assay; procedure, shortened: as §3
[14] = Stabilization of d(CGC GAA TTC GCG TIT CGC GAA TTC GCG) DNA hairpin (unknown origin) assessed as thermal stability by measuring difference in melting temperature t1/2 by circular dichroism spectroscopy (reference value: 75.4 +/- 0.2 degC)
Procedure, shortened: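 CD melting of 15 μM annealed hairpin duplex in 5 mM K phosphate pH 7.0 with 20 mM KCl, with or without ligand at 2 molar equiv added to the folded DNA. The signal was followed at 252 nm from 20 to 100 °C at 1 °C/min, with T1/2 taken from a curve fit. ΔT1/2 is relative to DNA alone; duplicate runs, averaged.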

U2OS [15] = assay: Cytotoxicity against human U2OS cells assessed as cell survival preincubated for 24 hrs with compound further incubated for 48 hrs in drug free medium by MTT assay; type: functional, cell-based
Procedure, shortened: (§4)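 Exponentially growing cells seeded and treated 24 h after seeding with increasing concentrations for 24 h. Cells then recovered 48 h in drug-free medium. MTT added for 1 h at 37 °C, formazan dissolved in DMSO, absorbance read at 540 nm. IC50 from linear regression. Means ± SEM of two independent experiments in triplicate.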

U2OS [16] = assay: Induction of DNA damage in human U2OS cells assessed as increase in gammaH2AX phosphorylation at S139 incubated for 24 hrs by immunofluorescence microscopy; type: functional, cell-based; conditions: read-out: IC50 (the source's name)
Procedure, shortened: (§5)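 U2OS cells treated 24 h. Fixed with 4% formaldehyde, permeabilized with 0.5% Triton X-100, blocked with 8% BSA, stained with anti-γH2AX (1:500) and Alexa Fluor 594 secondary, DAPI counterstain. Fluorescence microscopy signal quantified as fold over untreated.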

[17] = Genotoxicity in mouse MNMCA1 cells assessed as induction of micronuclei formation at 1 uM incubated for 24 hrs by measuring fold change by DAPI staining based analysis; type: toxicity, cell-based; conditions: mnmca1, 24 h
U2OS [18] = assay: Induction of DNA damage in human U2OS cells assessed as fold increase in gammaH2AX phosphorylation at […] by measuring fold change at 10 uM incubated for 24 hrs by immunofluorescence microscopy; type: functional; procedure, shortened: as §5
[19] = Cytotoxicity against mouse MNMCA1 cells assessed as cell survival preincubated for 24 hrs with compound further incubated for 48 hrs in drug free medium by MTT assay; type: functional, cell-based; procedure, shortened: as §4

Row | Compound | ΔTm (Quadruplex DNA [1]) | ΔTm [2] | Kd (Quadruplex DNA [3]) | ΔTm (Quadruplex DNA [4]) | ΔTm (Quadruplex DNA [5]) | ΔTm (Quadruplex DNA [6]) | ΔTm [7] | ΔTm (Quadruplex DNA [8]) | Kd (Quadruplex DNA [9]) | Kd (Quadruplex DNA [10]) | IC50 (Quadruplex DNA [11]) | IC50 (Quadruplex DNA [12]) | IC50 (Quadruplex DNA [13]) | ΔTm [14] | IC50 (U2OS [15]) | EC50 (U2OS [16]) | fold change (FC) [17] | fold change (FC) (U2OS [18]) | IC50 [19]
1 | Clc1ccc(-c2nc3n(ccc4nc(-c5ccccc5)c(/C=N/NC5=NCCN5)n43)c2/C=N/NC2=NCCN2)cc1 | 10.6 °C | 24.8 °C | 70 nM | 17.7 °C | 19.2 °C | 26.6 °C | 23.8 °C | 6.6 °C | 500 nM | 1200 nM | 1200 nM | 1400 nM | 1300 nM | 1.2 °C | – | – | – | – | –
2 | N=C(N)N/N=C/c1c(-c2ccccc2)nc2ccn3c(C=O)c(-c4ccccc4)nc3n12 | 5.8 °C | 21.6 °C | 300 nM | 11.2 °C | 24.2 °C | 22 °C | 22.2 °C | 4.3 °C | 370 nM | 7000 nM | – | – | – | 1.7 °C | 2600 nM | 2400 nM | 2.5 | 2.32 | 1900 nM
3 | N=C(N)N/N=C/c1c(-c2ccc(Cl)cc2)nc2n1ccc1nc(-c3ccc(Cl)cc3)c(/C=N/NC(=N)N)n12 | 11.4 °C | – | – | 11.1 °C | > 30 °C | – | – | 4.1 °C | – | – | – | – | – | 2.9 °C | – | – | – | – | –
4 | Clc1ccc(-c2nc3n(ccc4nc(-c5ccc(Cl)cc5)c(/C=N/NC5=NCCN5)n43)c2/C=N/NC2=NCCN2)cc1 | 5.5 °C | – | – | 9.6 °C | 13.7 °C | – | – | 3.3 °C | – | – | – | – | – | 3.5 °C | – | – | – | – | –
5 | N=C(N)N/N=C/c1c(-c2ccsc2)nc2ccn3c(C=O)c(-c4ccsc4)nc3n12 | 9.1 °C | – | – | 16.1 °C | 25.2 °C | – | – | 4.8 °C | – | – | – | – | – | 2.7 °C | – | – | – | – | –
6 | Cc1ccc(-c2nc3n(ccc4nc(-c5ccccc5)c(/C=N/NC5=NCCN5)n43)c2/C=N/NC2=NCCN2)cc1 | 13.1 °C | – | – | 21.4 °C | > 30 °C | – | – | 6.2 °C | – | – | – | – | – | 2.2 °C | – | – | – | – | –
7 | Cc1ccc(-c2nc3n(ccc4nc(-c5ccccc5)c(/C=N/NC(=N)N)n43)c2/C=N/NC(=N)N)cc1 | 16.9 °C | – | – | 25.2 °C | > 30 °C | – | – | 6.3 °C | – | – | – | – | – | 3.2 °C | – | – | – | – | –
8 | O=Cc1c(-c2ccccc2)nc2n1ccc1nc(-c3ccccc3)c(/C=N/NC3=NCCN3)n12 | – | – | – | – | – | – | – | – | – | – | – | – | – | – | 4000 nM | 4000 nM | 2.5 | 1.55 | 2300 nM
9 | N=C(N)N/N=C/c1c(-c2ccc(Cl)cc2)nc2n1ccc1nc(-c3ccccc3)c(/C=N/NC(=N)N)n12 | 14.3 °C | – | – | 20.1 °C | > 30 °C | – | – | 8.3 °C | – | – | – | – | – | 2.6 °C | – | – | – | – | –
